Legend:
Format in all cases: cell-based
[1] = target: T1, Adenosine receptor A1 (Homo sapiens) (UniProt P30542); assay: Inhibition of [3H]R-PIA binding to human adenosine A1 receptor transfected in CHO cells at 10 uM
T1 sequence (whole entry): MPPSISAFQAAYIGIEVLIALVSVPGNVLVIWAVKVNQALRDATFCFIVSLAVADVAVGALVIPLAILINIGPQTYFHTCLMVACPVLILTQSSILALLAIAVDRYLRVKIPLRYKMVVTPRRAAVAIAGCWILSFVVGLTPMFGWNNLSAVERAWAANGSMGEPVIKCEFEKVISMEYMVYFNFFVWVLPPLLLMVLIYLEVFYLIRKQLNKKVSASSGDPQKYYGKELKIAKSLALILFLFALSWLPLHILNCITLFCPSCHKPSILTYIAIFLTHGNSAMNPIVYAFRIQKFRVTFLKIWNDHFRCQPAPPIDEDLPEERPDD

Adenosine receptor A2a [2] = target: T2, Adenosine receptor A2a (Homo sapiens, UniProt P29274); assay: Inhibition of [3H]CGS-21680 binding to human adenosine A2A receptor transfected in HEK293 cells at 10 uM
Adenosine receptor A3 = target: T3, Adenosine receptor A3 (Homo sapiens, UniProt P0DMS8); assay: Displacement of [125I]AB-MECA from human adenosine A3 receptor transfected in CHO cells
T3 sequence (P0DMS8 whole entry): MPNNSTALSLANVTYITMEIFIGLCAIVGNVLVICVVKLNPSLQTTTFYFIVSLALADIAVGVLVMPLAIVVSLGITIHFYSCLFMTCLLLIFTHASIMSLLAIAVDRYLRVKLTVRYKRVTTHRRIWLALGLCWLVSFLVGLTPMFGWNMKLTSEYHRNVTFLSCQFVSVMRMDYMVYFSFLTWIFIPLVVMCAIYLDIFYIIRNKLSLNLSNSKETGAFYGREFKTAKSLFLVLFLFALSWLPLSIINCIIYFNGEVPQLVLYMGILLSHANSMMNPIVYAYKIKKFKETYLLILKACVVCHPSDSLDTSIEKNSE

Adenosine receptor A1 = target: T4, Adenosine receptor A1 (Homo sapiens, UniProt P30542); assay: Displacement of [3H]R-PIA from human adenosine A1 receptor transfected in CHO cells
T4 sequence (P30542 whole entry): T1 sequence (whole entry)
In short: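 Membranes (40 µg/tube) from CHO cells stably expressing human A1 receptor were incubated with 2 nM [3H]R-PIA at 25 °C for 60 min in 50 mM Tris·HCl pH 7.4 containing 10 mM MgCl2. Nonspecific binding defined with 10 µM CPA. Terminated by filtration through GF/B filters.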

Adenosine receptor A2a [3] = target: T2, Adenosine receptor A2a; assay: Displacement of [3H]CGS-21680 from human adenosine A2A receptor transfected in HEK293 cells
In short: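 Membranes (20 µg/tube) from HEK-293 cells stably expressing human A2A receptor, incubated with 15 nM [3H]CGS21680 at 25 °C for 60 min in 50 mM Tris·HCl pH 7.4 with 10 mM MgCl2. Nonspecific binding defined with 10 µM NECA. Terminated by filtration through GF/B filters.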

T2 sequence (P29274 whole entry): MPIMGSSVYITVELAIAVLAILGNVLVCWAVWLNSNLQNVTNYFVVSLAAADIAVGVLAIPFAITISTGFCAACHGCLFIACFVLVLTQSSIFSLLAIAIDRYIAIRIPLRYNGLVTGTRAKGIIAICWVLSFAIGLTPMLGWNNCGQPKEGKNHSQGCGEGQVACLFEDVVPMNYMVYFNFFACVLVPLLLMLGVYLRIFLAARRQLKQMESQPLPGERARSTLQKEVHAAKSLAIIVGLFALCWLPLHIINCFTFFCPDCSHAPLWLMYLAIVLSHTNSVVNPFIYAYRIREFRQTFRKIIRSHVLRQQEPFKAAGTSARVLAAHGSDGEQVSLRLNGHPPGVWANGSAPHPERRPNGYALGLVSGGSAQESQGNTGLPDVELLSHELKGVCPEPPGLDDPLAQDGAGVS

Row | Structure (SMILES) | inhibition [1] | inhibition (Adenosine receptor A2a [2]) | Ki (Adenosine receptor A3) | Ki (Adenosine receptor A1) | Ki (Adenosine receptor A2a [3])
1 | Cc1ccccc1CNc1nc(Cl)nc2c1ncn2[C@@H]1S[C@H](C(=O)N(C)C)[C@@H](O)[C@H]1O | 0% | 22.5% | 0.632 µM |  | 
2 | CNc1nc(Cl)nc2c1ncn2[C@@H]1S[C@H](C(=O)NCc2cccc(F)c2)[C@@H](O)[C@H]1O | 67% | 41% | 0.0174 µM |  | 
3 | Cc1ccccc1CNc1nc(Cl)nc2c1ncn2[C@@H]1S[C@H](C(=O)NC2CC2)[C@@H](O)[C@H]1O |  |  | 0.0278 µM | 0.0767 µM | 0.202 µM
4 | CNc1nc(Cl)nc2c1ncn2[C@@H]1S[C@H](C(=O)NCC2CC2)[C@@H](O)[C@H]1O |  | 44% | 0.0011 µM | 0.638 µM | 
5 | O=C(NC1CCC1)[C@H]1S[C@@H](n2cnc3c(NCc4cccc(I)c4)nc(Cl)nc32)[C@H](O)[C@@H]1O |  |  | 0.0182 µM | 0.126 µM | 0.549 µM
6 | CNc1nc(Cl)nc2c1ncn2[C@@H]1S[C@H](C(=O)N2CCOCC2)[C@@H](O)[C@H]1O | 4% | 24% | 3.87 µM |  | 
7 | CCNC(=O)[C@H]1S[C@@H](n2cnc3c(NCc4ccccc4C)nc(Cl)nc32)[C@H](O)[C@@H]1O |  |  | 0.0025 µM | 0.0758 µM | 0.429 µM
8 | Cc1ccccc1CNc1nc(Cl)nc2c1ncn2[C@@H]1S[C@H](C(=O)N2CCC(Cc3ccccc3)CC2)[C@@H](O)[C@H]1O | 26% | 15% | 49.2 µM |  | 
9 | CC(C)CCNC(=O)[C@H]1S[C@@H](n2cnc3c(NCc4cccc(I)c4)nc(Cl)nc32)[C@H](O)[C@@H]1O | 31% | 31% | 0.0419 µM |  | 
10 | CCNC(=O)[C@H]1S[C@@H](n2cnc3c(NC4CC4)nc(Cl)nc32)[C@H](O)[C@@H]1O |  |  | 0.00067 µM | 0.0032 µM | 0.604 µM
11 | O=C(NC1CC1)[C@H]1S[C@@H](n2cnc3c(NC4CC4)nc(Cl)nc32)[C@H](O)[C@@H]1O |  |  | 0.00556 µM | 0.0046 µM | 0.325 µM
12 | CNc1nc(Cl)nc2c1ncn2[C@@H]1S[C@H](C(=O)NCCC(c2ccccc2)c2ccccc2)[C@@H](O)[C@H]1O | 20% | 15% | 0.415 µM |  | 
13 | O=C(NCCc1ccccc1)[C@H]1S[C@@H](n2cnc3c(NCc4cccc(I)c4)nc(Cl)nc32)[C@H](O)[C@@H]1O | 20% | 11% | 0.433 µM |  | 
14 | Cc1ccccc1CNc1nc(Cl)nc2c1ncn2[C@@H]1S[C@H](C(=O)N2CCOCC2)[C@@H](O)[C@H]1O | 4% | 17% | 7.67 µM |  | 
15 | CNc1nc(Cl)nc2c1ncn2[C@@H]1S[C@H](C(=O)NCCC(C)C)[C@@H](O)[C@H]1O |  | 14% | 0.00163 µM | 4.07 µM | 
16 | CCNC(=O)[C@H]1S[C@@H](n2cnc3c(NC4CCCC4)nc(Cl)nc32)[C@H](O)[C@@H]1O |  |  |  | 0.002 µM | 0.149 µM
17 | CNc1nc(Cl)nc2c1ncn2[C@@H]1S[C@H](C(=O)N2CCC(Cc3ccccc3)CC2)[C@@H](O)[C@H]1O | 10% | 6% | 3.5 µM |  | 
18 | CCNC(=O)[C@H]1S[C@@H](n2cnc3c(NCc4cccc(I)c4)nc(Cl)nc32)[C@H](O)[C@@H]1O |  |  | 0.00089 µM | 0.144 µM | 0.292 µM

Next, values leading:

Row | inhibition [1] | inhibition (Adenosine receptor A2a [2]) | Ki (Adenosine receptor A3) | Ki (Adenosine receptor A1) | Ki (Adenosine receptor A2a [3]) | Structure (SMILES)
19 |  |  | 0.00296 µM | 0.092 µM | 0.326 µM | O=C(NC1CC1)[C@H]1S[C@@H](n2cnc3c(NCc4cccc(I)c4)nc(Cl)nc32)[C@H](O)[C@@H]1O
20 |  |  | 0.00224 µM | 0.0373 µM | 4.89 µM | CNC(=O)[C@H]1S[C@@H](n2cnc3c(NC4CC4)nc(Cl)nc32)[C@H](O)[C@@H]1O
21 | 10% | 12% | 1.5 µM |  |  | CNc1nc(Cl)nc2c1ncn2[C@@H]1S[C@H](C(=O)N(C)C)[C@@H](O)[C@H]1O
22 | 18% | 4% | 0.51 µM |  |  | O=C([C@H]1S[C@@H](n2cnc3c(NCc4cccc(I)c4)nc(Cl)nc32)[C@H](O)[C@@H]1O)N1CCOCC1
23 | 15% | 30% | 0.0856 µM |  |  | CNc1nc(Cl)nc2c1ncn2[C@@H]1S[C@H](C(=O)NCCc2cccc(F)c2)[C@@H](O)[C@H]1O
24 | 25% | 11% | 4.44 µM |  |  | O=C([C@H]1S[C@@H](n2cnc3c(NC4CC4)nc(Cl)nc32)[C@H](O)[C@@H]1O)N1CCOCC1
25 | 28% | 34% | 2.7 µM |  |  | CNc1nc(Cl)nc2c1ncn2[C@@H]1S[C@H](C(=O)N2CCN(c3ccc(F)cc3)CC2)[C@@H](O)[C@H]1O
26 |  |  | 0.00364 µM | 1.72 µM | 2.22 µM | O=C(NCC1CC1)[C@H]1S[C@@H](n2cnc3c(NCc4cccc(I)c4)nc(Cl)nc32)[C@H](O)[C@@H]1O
27 | 0% | 11% | 0.354 µM |  |  | O=C(NCc1cccc(C(F)(F)F)c1)[C@H]1S[C@@H](n2cnc3c(NCc4cccc(I)c4)nc(Cl)nc32)[C@H](O)[C@@H]1O
28 |  |  | 0.00427 µM | 0.0139 µM | 0.921 µM | CNC(=O)[C@H]1S[C@@H](n2cnc3c(NC4CCCC4)nc(Cl)nc32)[C@H](O)[C@@H]1O
29 | 32% | 33% | 4.02 µM |  |  | O=C([C@H]1S[C@@H](n2cnc3c(NC4CC4)nc(Cl)nc32)[C@H](O)[C@@H]1O)N1CCC(Cc2ccccc2)CC1
30 |  |  | 0.00218 µM | 0.507 µM | 1.32 µM | CNC(=O)[C@H]1S[C@@H](n2cnc3c(NCc4ccccc4C)nc(Cl)nc32)[C@H](O)[C@@H]1O
31 | 38% | 17% | 0.878 µM |  |  | O=C([C@H]1S[C@@H](n2cnc3c(NCc4cccc(I)c4)nc(Cl)nc32)[C@H](O)[C@@H]1O)N1CCC(Cc2ccccc2)CC1
32 | 5% | 3% | 0.343 µM |  |  | O=C(NCCC(c1ccccc1)c1ccccc1)[C@H]1S[C@@H](n2cnc3c(NCc4cccc(I)c4)nc(Cl)nc32)[C@H](O)[C@@H]1O
33 |  |  | 0.0297 µM | 1.98 µM | 3.89 µM | Cc1ccccc1CNc1nc(Cl)nc2c1ncn2[C@@H]1S[C@H](C(=O)NCC2CC2)[C@@H](O)[C@H]1O
34 |  | 28% | 0.308 µM | 1.71 µM |  | O=C(NCc1cccc(Cl)c1)[C@H]1S[C@@H](n2cnc3c(NCc4cccc(I)c4)nc(Cl)nc32)[C@H](O)[C@@H]1O
35 |  | 20% |  |  |  | CNC(=O)[C@H]1S[C@@H](n2cnc3c(NC)nc(Cl)nc32)[C@H](O)[C@@H]1O
36 |  |  | 0.00282 µM | 0.0478 µM | 2.77 µM | CNc1nc(Cl)nc2c1ncn2[C@@H]1S[C@H](C(=O)NC2CC2)[C@@H](O)[C@H]1O
37 | 24% | 12% | 1.44 µM |  |  | O=C([C@H]1S[C@@H](n2cnc3c(NCc4cccc(I)c4)nc(Cl)nc32)[C@H](O)[C@@H]1O)N1CCN(c2ccc(F)cc2)CC1

From ChEMBL document CHEMBL1148606 (J Med Chem, 2006)
